In ChEMBL document CHEMBL5331111, “Synthetic Biology Facilitates Semisynthetic Development of Type V Glycopeptide Antibiotics Targeting Vancomycin-Resistant Enterococcus” (J Med Chem, 2023):
In brackets after ≈: the same amount, converted by molar mass.

What follows are compounds tested on Mycobacterium tuberculosis variant bovis (assay: Antimycobacterial activity against Mycobacterium bovis BCG Pasteur ATCC 35734 assessed as inhibition of bacterial growth measured after 7 days by resazurin dye based analysis). Settings: BCG Pasteur ATCC 35734, 168 h, time 7 day.
Format: functional
Outline: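 Strains grown in 7H9 broth with 0.2% glycerol, 10% OADC and 0.05% Tween-80. Inoculum was about 5 × 10^5 CFU/mL, checked by plating on 7H10/OADC agar to be 3–8 × 10^5. Read at 2 days for M. smegmatis and 7 days for M. tuberculosis H37Ra, M. bovis and M. avium. Resazurin 30 μg/mL was then added for one further day. Values are averages of at least two experiments.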
Work on `NNC(=O)c1ccncc1` [ISONIAZID] yielded an MIC of 0.13 µg/mL (≈ 0.948 µM).
`CN1C(=O)[C@@H](c2cc(Cl)c(O)c(Cl)c2)NC(=O)[C@@H]2NC(=O)[C@@H](c3cc(Cl)c(O)c(Cl)c3)NC(=O)[C@H](NC(=O)C(=O)c3cc(Cl)c(O)c(Cl)c3)Cc3c[nH]c4cc(ccc34)-c3cc2cc(c3O)Oc2ccc(cc2)C[C@H]1C(=O)N[C@@H](C(=O)O)c1ccc(O)cc1` [ISOCOMPLESTATIN] gave an MIC of 64 µg/mL (≈ 48.2 µM).
`CN1C(=O)[C@@H]2NC(=O)[C@@H]3NC(=O)[C@@H](c4ccc(O)cc4)NC(=O)[C@H](NC(=O)C(N)c4ccc(O)cc4)Cc4c[nH]c5cc(ccc45)-c4cc3cc(c4O)Oc3ccc(cc3)C[C@H]1C(=O)N[C@@H](C(=O)O)c1ccc(O)c(c1)Oc1ccc2cc1` (stereo partly drawn) was tested, and the MIC was 8 µg/mL (≈ 7.14 µM).
